From ChEMBL document CHEMBL4513216, “Probing the Open Global Health Chemical Diversity Library for Multistage-Active Starting Points for Next-Generation Antimalarials” (ACS Infect Dis, 2020)

Assay: Toxicity liver stage against HepG2, at 10uM
Type: cell-based
Design: test concentration 10 uM, cell line HepG2-A16-CD81EGFP
Conditions: human, HepG2-A16-CD81EGFP cells; read-out: INHIBITION
Procedure, shortened: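 Uninfected HepG2-A16-CD81EGFP cells, 3 × 10^3 per well, 1536-well, plated on prespotted compound at 10 μM final, parasite-free screening media added to match infected plates; puromycin 10 μM positive, DMSO 0.5% negative; run in parallel with 48 h PbLuc assay at 37 °C, 5% CO2; viability by CellTiter-Glo luminescence, normalized to controls.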

| Compound | cytotoxicity at 10 µM [%] |
| --- | --- |
| O=C(c1ccco1)N1CCC2(CC1)CCN(c1ncccn1)CC2 | 4.59 |
| COCc1cc(C[C@@H]2CC[C@H](O)[C@@H](CN(CC(C)C)CC(C)C)O2)no1 | 0.169 |
| O=C(c1cccnc1)N1C[C@@H]2OCC(=O)N(Cc3cccnc3)[C@@H]2C1 | 2.08 |
| CC(=O)N1CCC(N2CCN3C(=O)N(Cc4ccccn4)C[C@H]3C2)CC1 | 2.26 |
| CC(C)N[C@@H]1CO[C@H](CNC(=O)c2cccs2)[C@H]1O | -3.65 |
| O=C(O)C[C@@H]1CCN(C(=O)C2CCCC2)C[C@@H]1CCN1CCCCC1 | -6.51 |
| COc1c[nH]c(C(=O)Nc2nc(C)cs2)cc1=O | -44.4 |
| COCCn1/c(=N\C(=O)CN(C)S(C)(=O)=O)sc2cc(Cl)ccc21 | -13.7 |
| O=C(Nc1cc(N2CCOCC2)ncn1)c1cnccn1 | -3.45 |
| CCc1c(C)nc2n(c1=O)CC(C(=O)Nc1sccc1C(=O)OC)CS2 (centres undefined) | 3.24 |
| CC(=O)N1C[C@@H]2C(=O)N(C)C3(CCN(C(=O)C(C)C)CC3)[C@@H]2C1 | 0.434 |
| CCN1C(=O)[C@H]2CN(Cc3cccnc3)C[C@H]2C12CCN(C(C)=O)CC2 | -1.8 |
| COc1ccc(C[C@H]2CN(C(=O)c3ccn(C)n3)CC[C@H]2OC)cc1 | 5.12 |
| O=C(C1CCOC1)N1CCC2(CCCNC2)CC1 (centres undefined) | -1.74 |
| O=C(c1c2c(N3CCOCC3)ncnc2n2ccccc12)N1CCCC1 | -1.52 |
| O=C1CC2(CCN(c3nncs3)C2)CN1c1ccc2c(c1)OCCO2 (centres undefined) | 6.66 |
| O=C(c1ccco1)N1CC[C@H]2C[C@@H](c3nccs3)O[C@@H]2C1 | 0.428 |
| O=C(CCn1ccc2ccc(Br)cc21)/N=c1\[nH]nc(C2CCCO2)s1 (centres undefined) | -9.46 |
| COCCNC(=O)Cn1nc(C(C)C)c2cnn(C(C)(C)C)c2c1=O | -21.9 |
| CCc1c(C)nc2n(c1=O)CC(C(=O)Nc1ccccc1F)CS2 (centres undefined) | 1.57 |
| CCOC(=O)N1CCN(C(=O)c2cc(-c3ccc(Cl)cc3Cl)on2)CC1 | 2.42 |
| Cc1nn(C)c2c(NCc3ccncc3)nc(C3CC3)nc12 | -4.17 |

| Compound | cytotoxicity at 10 µM [%] |
| --- | --- |
| Cc1cc(C(=O)NCc2cnn(C)c2C)nc(N2CCCCCC2)n1 | 2.01 |
| COC(=O)CCn1ccc(=O)c2ccc(OC)cc21 | 17.1 |
| O=C(O)C1CN(c2cccc(F)c2)CCO1 (centres undefined) | -25.2 |
| O=C(O)C1CN(c2cccc(Cl)c2)CCO1 (centres undefined) | -12.4 |
| Cc1nc2ccccn2c1CC(=O)N[C@@H]1CC[C@@H](N2CCCC2)[C@@H]1O | -12.4 |
| Cc1cnc(C(=O)N2Cc3ccccc3OC3(CCOCC3)C2)cn1 | -1.54 |
| Cc1ncc(CN2CCOC(c3ccc(-c4cnn(C)c4)cn3)C2)s1 (centres undefined) | -23 |
| CCC(=O)N1CCC(c2cc(Nc3ncccn3)nc(C)n2)C1 (centres undefined) | -24 |
| O=C(Cn1ccnc1)N1C[C@@H]2CC[C@H](Oc3ccccc3F)[C@@H]2C1 | -28.9 |
| CN1CCC(c2cccc(CCC(=O)NCC(N)=O)n2)CC1 | -20.1 |
| COc1c(C)cnc(CN2CCn3c(C)nnc3C2)c1C | -4.97 |
| N#CCCN(C(=O)CCc1cscn1)c1ccc2c(c1)OCCO2 | -2.12 |
| O=C(NCCO)Nc1ccc(Cl)cc1-n1cccc1 | 7.82 |
| COCC(=O)N(CCC(=O)OC)CC1CCCO1 (centres undefined) | 1.74 |
| Cn1nc2c(cc1=O)CN(Cc1nc(-c3ccoc3)no1)CC2 | 7.72 |
| CCOC(=O)NCCNC(=O)c1cc2ccccc2nc1N1CCCC1 | -7.74 |
| CS(=O)(=O)NCCNC(=O)NC1(c2ccc(Cl)cc2)CCC1 | -2.48 |
| N#Cc1ccc(SCCCO)c(F)c1 | 5.11 |
| N#Cc1cccc(OCCN2CCCC(c3noc(C4CC4)n3)C2)c1 (centres undefined) | -0.276 |
| COc1ccnc(N2CCN(C(=O)c3cscn3)CC2)n1 | 0.883 |
| CN(Cc1noc(C2CC2)n1)CC1CCN(CCO)CC1 | -3.96 |
| COC(=O)c1ccccc1S(=O)(=O)NC(=O)c1cccc2c1OCCO2 | -12.5 |

| Compound | cytotoxicity at 10 µM [%] |
| --- | --- |
| CC(CN1CCOCC1)NC(=O)NCc1ccoc1 (centres undefined) | -5.52 |
| COc1ccc2cccc(CC(=O)NCCCc3n[nH]c(C)n3)c2c1 | -2.11 |
| COCCN(Cc1cnn(C)c1)Cc1ccc(C)o1 | -0.0972 |
| Cc1nnc(CN(C)CCCOc2cccc(Cl)c2)o1 | 2.51 |
| O=C(CN1CCCS(=O)(=O)CC1)NCc1ccccc1F | 3.76 |
| O=C(NCc1nc2cc(F)ccc2[nH]1)c1ccc[nH]1 | 11.9 |
| CC(C)CNC(=O)c1[nH]nc(C2CC2)c1Br | 2.71 |
| Cc1cccc(C(C)CNC(=O)N2CCOCC3(CCOCC3)C2)c1 (centres undefined) | 8.84 |
| CC(C)(C)C(O)CN1CCN(CC(=O)NC2CCOCC2)CC1 (centres undefined) | -8.06 |
| Cc1ccc(C2CSCCN2C(=O)c2ccc(C(N)=O)cc2)o1 (centres undefined) | -2.12 |
| CN(Cc1ccc(Cl)s1)C(=O)c1cccc(OCC(N)=O)c1 | -1.61 |
| Cc1ccccc1-c1cc(NC(=O)CC(C)C)n(CCO)n1 | 7.47 |
| CN1C(=O)C(c2cccnc2)CC12CCN(CCO)CC2 (centres undefined) | 3.55 |
| O=C(c1ccncc1F)N1CCc2ncnc(-c3ccncc3)c2CC1 | 2.75 |
| CCc1nn(C)c(Cl)c1CN1CCC(Cc2nncn2C)CC1 | -1.52 |
| CCc1cc(CN(C)C(=O)CN2CC(Cc3ccccc3)CC2=O)on1 (centres undefined) | -0.28 |
| COc1cccc2c(=O)n(Cc3cc(C4CC4)[nH]n3)cnc12 | 3.76 |
| CCN1CCCC(c2c(-c3ccccc3)ncn2CCCO)C1 (centres undefined) | -3.41 |
| Cc1ccc(OCCN(C)C(=O)CCCC(N)=O)c(C)c1 | 1.47 |
| CN(Cc1nncn1C)c1nccc(C2CCCC2)n1 | -1.14 |
| CNc1nc(N2CCC3(CCCNC3=O)C2)nc2c1CCC2 (centres undefined) | -4.95 |
| CCc1cc(N(C)Cc2c(C)nn(C)c2C)n2nccc2n1 | 0.613 |

| Compound | cytotoxicity at 10 µM [%] |
| --- | --- |
| CCCn1ccnc1CN1C[C@@H](NC(C)=O)[C@H](c2ccc(C)cc2)C1 | 1.9 |
| CC(=O)NCc1cc2n(n1)CCN(Cc1cccc(CCN)c1)C2 | -19.5 |
| COc1cccc(C(=O)N2CCc3c(nc(N)[nH]c3=O)C2)c1OC | -9.91 |
| CN(C)c1ncc(-c2c(-c3ccccc3)ncn2C(CO)C(=O)O)cn1 (centres undefined) | 0.471 |
| CN(C)C(=O)CCCNc1ncc2c(n1)CCN2c1ccccc1 | 2.29 |
| Cc1cc(N2CCC(O)(CN(C)C)C2)c2cc3c(cc2n1)OCO3 (centres undefined) | 45.4 |
| Cc1cnc(C)c(N2CCN(Cc3ccc(-c4cc[nH]n4)o3)CC2)n1 | -5.01 |
| CCS(=O)(=O)N1CCC(NC(=O)c2cc(C(C)C)ccc2O)CC1 | -5.16 |
| Cc1cnn(CC2CCCCN2Cc2cnc(C)s2)c1 (centres undefined) | -11.3 |
| CC(=O)Nc1ccc(-n2cncn2)c(F)c1 | -11.3 |
| COC1CCN(C(=O)Cc2csc(-c3ccc(F)cc3)n2)CC1 | -6.16 |
| CC(C)c1nc(C2CCCN(C(=O)Cn3ccccc3=O)C2)no1 (centres undefined) | -16.3 |
| Cc1cc(NC(=O)CNC2CCc3nc(C(C)C)nn3C2)no1 (centres undefined) | -3.87 |
| CC(C)N(CC(N)=O)Cc1csc(C(C)(C)C)n1 | -5.13 |
| CCN(CC)C(=O)C1CCCN1C(=O)c1cccc(-n2cnnn2)c1 (centres undefined) | -14.9 |
| Cc1noc(C(C)C)c1C(=O)NCC(c1ccccc1)N(C)C (centres undefined) | -7.72 |
| COc1ccc(CCC(=O)N2CCCC(n3cncn3)C2)cc1 (centres undefined) | -21 |
| CC(O)CN1CCN(C(=O)c2ccn(-c3ccc(F)cc3)n2)CC1 (centres undefined) | -6.11 |
| CN(C)c1cc(CNC(=O)c2ccccc2Cl)ccn1 | -8.28 |
| N#CC1CCN(C(=O)NCCc2ccc(Cl)s2)CC1 | -16.1 |
| CNC(=O)CN1CCN(C(=O)c2ccn(C)c(=O)c2)CC1 | -16 |
| CCn1cnnc1CNC(=O)c1cc(Cl)c(I)cc1OC | -14.4 |

| Compound | cytotoxicity at 10 µM [%] |
| --- | --- |
| CCCn1nc2c(cc1=O)CN(CCN1CCCC1=O)CC2 | -11.6 |
| c1ccc(-c2nc(CN3CCCC(Cn4cncn4)C3)cs2)cc1 (centres undefined) | -9.53 |
| Cc1ccc(-c2nc(CN3CCCC(Cn4cncn4)C3)cs2)o1 (centres undefined) | -22.2 |
| CCOc1ncccc1CNC(=O)c1cc(C)on1 | -19 |
| CNS(=O)(=O)c1ccc(C(=O)NCCc2ccccn2)cc1 | -3.81 |
| COCCc1noc(CN2CCN(CC(O)c3ccccc3)CC2)n1 (centres undefined) | 2.67 |
| CC(O)CN1CCC(CNCc2c[nH]nc2C(C)(C)C)CC1 (centres undefined) | -8.55 |
| Cn1cccc1C(=O)N1CCc2c(CNS(C)(=O)=O)cncc2C1 | 4.68 |
| CC1CCCN(Cc2ccnc(-c3cccnc3)n2)C1 (centres undefined) | -6.57 |
| O=C(c1cccnc1)N1CCC[C@]2(C[C@H](Oc3ncccc3F)CO2)C1 | 0.37 |
| Fc1cccnc1O[C@@H]1CN(Cc2ccco2)[C@@H]2CCCO[C@@H]21 | 5.08 |
| Cc1ccc(C(=O)N2C[C@@H]3CCCO[C@@H]3[C@H](N(C)Cc3ccco3)C2)o1 | 5.51 |
| Cc1ccc(CN2CCC3(CCC(C(=O)N(C)C)O3)CC2)o1 (centres undefined) | -2.63 |
| CC(C)NC(=O)N1CCc2ncnc(-c3ccncc3)c2CC1 | -0.736 |
| O=C(c1ccco1)N1C[C@H]2CCCN(Cc3ccncc3)[C@H]2C1 | 0.361 |
| CCCS(=O)(=O)N1C[C@@H](OCc2ccncc2)[C@H]2OCCC[C@H]21 | 5.56 |
| Cc1ccoc1C(=O)N1CC[C@H]2[C@@H]1CCC(=O)N2c1cccnc1 | -70.4 |
| CC1CCN(C(=O)[C@H]2C[C@@H]3CCN(CC4CCOCC4)C[C@H]3O2)CC1 | 5.35 |
| O=C(NC1COC2(CCN(CC3CCC3)CC2)C1)c1ccccn1 (centres undefined) | -1.95 |
| CN1C[C@H]2CC[C@@H](CC1=O)N2C(=O)c1cc2ccccc2[nH]c1=O | -7.66 |
| O=C1C[C@@H]2CC[C@H](CN1)N2c1cc(-c2ccccc2F)nc2ccnn12 | 20.4 |
